Values after ≈ are worked out from the molar mass of the structure shown.
Experiments:
[1] = test system: Mycobacterium tuberculosis; test: Antibacterial activity against Mycobacterium tuberculosis H37Rv by agar dilution method; assay type: functional
Summary of the method: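 Agar dilution in Middlebrook 7H11 agar supplemented with OADC, following an approach similar to NCCLS guidance. MIC determined in duplicate.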

[2] = test system: Mycolicibacterium smegmatis; test: Antibacterial activity against Mycobacterium smegmatis ATCC 14468 by agar dilution method; assay type: functional
Summary of the method: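 Agar dilution on Middlebrook 7H11 agar with OADC supplement, following an NCCLS-type procedure; MIC read in duplicate.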

[3] = test system: Mus musculus; test: Phototoxicity in Swiss albino mouse exposed to 18 J/cm'2 UV light irradiation assessed as ear thickness at 140 mg/kg, po; assay type: organism-based; design: dose 140 mg/kg, route oral; conditions: in vivo
Summary of the method: (§1)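 Female Swiss albino mice about 2 months old, 20-25 g, fasted at least 18 h, six per group. Single oral gavage of 140 mg/kg; vehicle 0.5% aqueous sodium carboxymethylcellulose at 10 ml/kg; lomefloxacin HCl 140 mg/kg as positive control. UVA for 4 h (about 18 J/cm²) from dosing. Both ears scored for erythema, edema and thickness pre-dose, at 4 h, and at about 24, 48, 72 and 96 h.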

[4] = Cytotoxicity against african green monkey Vero cells after 72 hrs by MTT assay; assay type: cell-based; conditions: chlorocebus sabaeus
Summary of the method: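 Cells exposed to compound for 72 h; viability from cellular MTT conversion to formazan; CC50 derived.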

[5] = test system: Mus musculus; test: Phototoxicity in Swiss albino mouse assessed as ear thickness at 140 mg/kg, po measured after 4 hrs of 18 J/cm'2 UV light irradiation; assay type: organism-based; design: dose 140 mg/kg, route oral; conditions: in vivo; summary of the method: as §1
[6] = test system: Mus musculus; test: Phototoxicity in Swiss albino mouse exposed to 4 hrs of 18 J/cm'2 UV light irradiation assessed as erythema at 140 mg/kg, po; assay type: organism-based; design: dose 140 mg/kg, route oral; conditions: in vivo; summary of the method: as §1
[7] = Inhibition of Mycobacterium smegmatis DNA gyrase assessed as inhibition of relaxed circular pUC18 supercoiling activity by agarose gel electrophoresis; design: species or system Mycolicibacterium smegmatis
Summary of the method: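 Gyrase purified from M. smegmatis, pre-incubated with compound in DMSO. Then 400 ng relaxed pUC18 added in 35 mM Tris-HCl pH 7.5, 5 mM MgCl2, 25 mM potassium glutamate, 2 mM spermidine, 2 mM ATP, BSA, yeast tRNA and 5% glycerol. Incubated 30 min at 37 °C; read-out by agarose gel electrophoresis. Ciprofloxacin and 5% DMSO reactions run as controls.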

[8] = test system: Mus musculus; test: Phototoxicity in Swiss albino mouse exposed to 4 hrs of 18 J/cm'2 UV light irradiation assessed as erythema at 140 mg/kg, po after 24 hrs; assay type: organism-based; design: dose 140 mg/kg, route oral; conditions: in vivo; summary of the method: as §1
[9] = test system: Mus musculus; test: Phototoxicity in Swiss albino mouse exposed to 4 hrs of 18 J/cm'2 UV light irradiation assessed as ear thickness at 140 mg/kg, po after 96 hrs; assay type: organism-based; design: dose 140 mg/kg, route oral; conditions: in vivo; summary of the method: as §1
[10] = test system: Mus musculus; test: Phototoxicity in Swiss albino mouse exposed to 4 hrs of 18 J/cm'2 UV light irradiation assessed as erythema at 140 mg/kg, po after 96 hrs; assay type: organism-based; design: dose 140 mg/kg, route oral; conditions: in vivo; summary of the method: as §1
[11] = test system: Mus musculus; test: Phototoxicity in Swiss albino mouse exposed to 4 hrs of 18 J/cm'2 UV light irradiation assessed as ear thickness at 140 mg/kg, po after 24 hrs; assay type: organism-based; design: dose 140 mg/kg, route oral; conditions: in vivo; summary of the method: as §1
[12] = test system: Mus musculus; test: Phototoxicity in Swiss albino mouse assessed as erythema at 140 mg/kg, po after 4 hrs of 18 J/cm'2 UV light irradiation; assay type: organism-based; design: dose 140 mg/kg, route oral; conditions: in vivo; summary of the method: as §1
[13] = test system: Mus musculus; test: Phototoxicity in Swiss albino mouse exposed to 4 hrs of 18 J/cm'2 UV light irradiation assessed as ear thickness at 140 mg/kg, po after 48 hrs; assay type: organism-based; design: dose 140 mg/kg, route oral; conditions: in vivo; summary of the method: as §1
[14] = test system: Mus musculus; test: Phototoxicity in Swiss albino mouse exposed to 4 hrs of 18 J/cm'2 UV light irradiation assessed as ear thickness at 140 mg/kg, po after 72 hrs; assay type: organism-based; design: dose 140 mg/kg, route oral; conditions: in vivo; summary of the method: as §1
[15] = test system: Mus musculus; test: Phototoxicity in Swiss albino mouse exposed to 4 hrs of 18 J/cm'2 UV light irradiation assessed as erythema at 140 mg/kg, po after 48 hrs; assay type: organism-based; design: dose 140 mg/kg, route oral; conditions: in vivo; summary of the method: as §1

| SMILES | MIC [1] | MIC [2] | other results |
| --- | --- | --- | --- |
| CC(C)(C)n1cc(C(=O)O)c(=O)c2cc([N+](=O)[O-])c(N3CCC(O)(c4ccc(Cl)cc4)CC3)cc21 | 6.26 µM (≈ 3.13 µg/mL) | 25 µM (≈ 12.5 µg/mL) |  |
| CCN(CC)C(=O)C1CCCN(c2cc3c(cc2[N+](=O)[O-])c(=O)c(C(=O)O)cn3-c2ccc(F)cc2)C1 (configuration not stated) | 6.13 µM (≈ 3.13 µg/mL) | 24.5 µM (≈ 12.5 µg/mL) |  |
| COc1ccc(CC2C3=C(CCCC3)CCN2c2cc3c(cc2[N+](=O)[O-])c(=O)c(C(=O)O)cn3C2CC2)cc1 (configuration not stated) | 3.04 µM (≈ 1.61 µg/mL) | 24.3 µM (≈ 12.9 µg/mL) |  |
| O=C(O)c1cn(C2CC2)c2cc(N3CCC(N4CCCCC4)CC3)c([N+](=O)[O-])cc2c1=O | 0.43 µM (≈ 0.189 µg/mL) | 1.77 µM (≈ 0.78 µg/mL) | Activity [3]: 0.24 mm; CC50 at 72 h [4]: 142 µM; Activity [5]: 0.26 mm; Activity [6]: Non-toxic; IC50 [7]: 20 µg/mL (≈ 45.4 µM); Activity [8]: Non-toxic; Activity [9]: 0.28 mm; Activity [10]: Non-toxic; Activity [11]: 0.26 mm; Activity [12]: Non-toxic; Activity [13]: 0.26 mm; Activity [14]: 0.29 mm; Activity [15]: Non-toxic |
| CC(C)(C)n1cc(C(=O)O)c(=O)c2cc([N+](=O)[O-])c(N3CCC(n4c(=O)[nH]c5cc(Cl)ccc54)CC3)cc21 | 5.79 µM (≈ 3.13 µg/mL) | 23.1 µM (≈ 12.5 µg/mL) |  |
| CC(C)(C)n1cc(C(=O)O)c(=O)c2cc([N+](=O)[O-])c(N3CCC4(CC3)OCCO4)cc21 | 7.45 µM (≈ 3.21 µg/mL) | 29 µM (≈ 12.5 µg/mL) |  |
| CC(C)(C)n1cc(C(=O)O)c(=O)c2cc([N+](=O)[O-])c(N3CCN(C(=O)c4ccco4)CC3)cc21 | 6.68 µM (≈ 3.13 µg/mL) | 13.3 µM (≈ 6.25 µg/mL) | IC50 [7]: 30 µg/mL (≈ 64 µM) |
| CCN(CC)C(=O)C1CCCN(c2cc3c(cc2[N+](=O)[O-])c(=O)c(C(=O)O)cn3C(C)(C)C)C1 (configuration not stated) | 6.62 µM (≈ 3.13 µg/mL) | 26.4 µM (≈ 12.5 µg/mL) |  |
| O=C(O)c1cn(C2CC2)c2cc(N3CCC4(CC3)OCCO4)c([N+](=O)[O-])cc2c1=O | 3.76 µM (≈ 1.56 µg/mL) | 15.1 µM (≈ 6.25 µg/mL) |  |
| O=C(O)c1cn(-c2ccc(F)cc2)c2cc(N3CCC4(CC3)OCCO4)c([N+](=O)[O-])cc2c1=O | 6.67 µM (≈ 3.13 µg/mL) | 26.6 µM (≈ 12.5 µg/mL) |  |
| O=C(O)c1cn(C2CC2)c2cc(N3CCN(C(=O)C4COc5ccccc5O4)CC3)c([N+](=O)[O-])cc2c1=O (configuration not stated) | 2.99 µM (≈ 1.56 µg/mL) | 12 µM (≈ 6.25 µg/mL) |  |
| COc1ccc(CC2C3=C(CCCC3)CCN2c2cc3c(cc2[N+](=O)[O-])c(=O)c(C(=O)O)cn3-c2ccc(F)cc2)cc1 (configuration not stated) | 5.36 µM (≈ 3.13 µg/mL) | 21.4 µM (≈ 12.5 µg/mL) |  |
| O=C(O)c1cn(-c2ccc(F)cc2)c2cc(N3CCC(n4c(=O)[nH]c5cc(Cl)ccc54)CC3)c([N+](=O)[O-])cc2c1=O | 5.42 µM (≈ 3.13 µg/mL) | 43.3 µM (≈ 25 µg/mL) |  |
| CC(C)(C)n1cc(C(=O)O)c(=O)c2cc([N+](=O)[O-])c(N3CCN(Cc4ccc5c(c4)OCO5)CC3)cc21 | 3.07 µM (≈ 1.56 µg/mL) | 24.6 µM (≈ 12.5 µg/mL) |  |
| O=C(O)c1cn2c(n1)CN(c1cc3c(cc1[N+](=O)[O-])c(=O)c(C(=O)O)cn3-c1ccc(F)cc1)CC2 | 12.7 µM (≈ 6.25 µg/mL) | 50.7 µM (≈ 25 µg/mL) |  |
| O=C(O)c1cn(C2CC2)c2cc(N3CCC(n4c(=O)[nH]c5cc(Cl)ccc54)CC3)c([N+](=O)[O-])cc2c1=O | 1.49 µM (≈ 0.781 µg/mL) | 2.97 µM (≈ 1.56 µg/mL) | IC50 [7]: 20 µg/mL (≈ 38.2 µM) |
| CC(C)(C)NC(=O)C1c2ccccc2CCN1c1cc2c(cc1[N+](=O)[O-])c(=O)c(C(=O)O)cn2C1CC1 (configuration not stated) | 1.55 µM (≈ 0.782 µg/mL) | 3.09 µM (≈ 1.56 µg/mL) | IC50 [7]: 30 µg/mL (≈ 59.5 µM) |
| COc1ccc(CC2C3=C(CCCC3)CCN2c2cc3c(cc2[N+](=O)[O-])c(=O)c(C(=O)O)cn3C(C)(C)C)cc1 (configuration not stated) | 5.74 µM (≈ 3.13 µg/mL) | 22.9 µM (≈ 12.5 µg/mL) |  |
| CN1CCN(c2cc3c(cc2[N+](=O)[O-])c(=O)c(C(=O)O)cn3C(C)(C)C)CC1c1ccccc1 (configuration not stated) | 16.1 µM (≈ 7.47 µg/mL) | 64.4 µM (≈ 29.9 µg/mL) |  |
| O=C(O)c1cn(C2CC2)c2cc(N3CCSCC3)c([N+](=O)[O-])cc2c1=O | 4.17 µM (≈ 1.57 µg/mL) | 33.3 µM (≈ 12.5 µg/mL) |  |
| CCN(CC)C(=O)C1CCCN(c2cc3c(cc2[N+](=O)[O-])c(=O)c(C(=O)O)cn3C2CC2)C1 (configuration not stated) | 3.42 µM (≈ 1.56 µg/mL) | 6.86 µM (≈ 3.13 µg/mL) |  |
| O=C(O)c1cn(-c2ccc(F)cc2)c2cc(N3CCC(O)(c4ccc(Cl)cc4)CC3)c([N+](=O)[O-])cc2c1=O | 5.82 µM (≈ 3.13 µg/mL) | 23.2 µM (≈ 12.5 µg/mL) |  |
| CC(C)(C)n1cc(C(=O)O)c(=O)c2cc([N+](=O)[O-])c(N3CCN(C(=O)C4COc5ccccc5O4)CC3)cc21 (configuration not stated) | 5.83 µM (≈ 3.13 µg/mL) | 23.3 µM (≈ 12.5 µg/mL) |  |

— ChEMBL document CHEMBL1152865, “Synthesis and antimycobacterial activities of novel 6-nitroquinolone-3-carboxylic acids” (Eur J Med Chem, 2009)
